Laboratory results: ChEMBL document CHEMBL1135500, “Highly antibacterial active aminoacyl penicillin conjugates with acylated bis-catecholate siderophores based on secondary diamino acids and related compounds” (2002)
In brackets after ≈: the same amount, converted by molar mass.

Legend:
Format in all cases: functional
[1] = system: Pseudomonas aeruginosa; experiment: In vitro antibacterial activity against SG 137 strain of Pseudomonas aeruginosa
Procedure, shortened: (§1)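 MIC by microbroth dilution in Mueller-Hinton broth following NCCLS guidelines.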

[2] = system: Staphylococcus aureus; experiment: In vitro antibacterial activity against SG 511 strain of Staphylococcus aureus; procedure, shortened: as §1
[3] = system: Klebsiella pneumoniae; experiment: In vitro antibacterial activity against ATCC 100331 strain of Klebsiella pneumoniae; procedure, shortened: as §1
[4] = system: Stenotrophomonas maltophilia; experiment: In vitro antibacterial activity against GN 12873 strain of Stenotrophomonas maltophilia; procedure, shortened: as §1
[5] = system: Escherichia coli; experiment: In vitro antibacterial activity against ATCC 25922 strain of Escherichia coli; procedure, shortened: as §1
[6] = system: Pseudomonas aeruginosa; experiment: In vitro antibacterial activity against ATCC 27853 strain of Pseudomonas aeruginosa; procedure, shortened: as §1
[7] = system: Serratia marcescens; experiment: In vitro antibacterial activity against SG 621 strain of Serratia marcescens; procedure, shortened: as §1

Row | SMILES | MIC [1] [µg/mL] | MIC [2] [µg/mL] | MIC [3] [µg/mL] | MIC [4] [µg/mL] | MIC [5] [µg/mL] | MIC [6] [µg/mL] | MIC [7] [µg/mL]
1 | CC(=O)Oc1cccc(C(=O)Nc2cc(NC(=O)c3cccc(OC(C)=O)c3OC(C)=O)cc(C(=O)NC(C(=O)NC3C(=O)N4C3SC(C)(C)C4C(=O)O)c3ccccc3)c2)c1OC(C)=O (stereo not drawn) | 0.4 (≈ 0.433 µM) | 25 (≈ 27.1 µM) | 3.12 (≈ 3.38 µM) | 1.56 (≈ 1.69 µM) | 100 (≈ 108 µM) | 3.12 (≈ 3.38 µM) | –
2 | COC(=O)Oc1cccc2c(=O)n(CC(=O)Nc3cc(NC(=O)Cn4c(=O)oc5c(OC(=O)OC)cccc5c4=O)cc(C(=O)NC(C(=O)NC4C(=O)N5C4SC(C)(C)C5C(=O)O)c4ccccc4)c3)c(=O)oc12 (stereo not drawn) | 0.05 (≈ 0.0482 µM) | 25 (≈ 24.1 µM) | 1.56 (≈ 1.5 µM) | 3.12 (≈ 3.01 µM) | 25 (≈ 24.1 µM) | 1.56 (≈ 1.5 µM) | 12.5 (≈ 12 µM)
3 | COC(=O)Oc1cc(Cl)cc(C(=O)N(C)CCCN(CC(=O)NC(C(=O)NC2C(=O)N3C2SC(C)(C)C3C(=O)O)c2ccccc2)C(=O)c2cc(Cl)cc(OC(=O)OC)c2OC(=O)OC)c1OC(=O)OC (stereo not drawn) | < 0.005 | 12.5 (≈ 11.9 µM) | < 0.005 | 0.02 (≈ 0.019 µM) | 0.05 (≈ 0.0476 µM) | 0.1 (≈ 0.0952 µM) | 0.02 (≈ 0.019 µM)
4 | CC(=O)Oc1cccc(C(=O)NCCCCN(Cc2ccc(OCC(=O)NC(C(=O)NC3C(=O)N4C3SC(C)(C)C4C(=O)O)c3ccccc3)cc2)C(=O)c2cccc(OC(C)=O)c2OC(C)=O)c1OC(C)=O (stereo not drawn) | 0.2 (≈ 0.195 µM) | 1.56 (≈ 1.52 µM) | < 0.05 | 0.2 (≈ 0.195 µM) | 0.78 (≈ 0.762 µM) | 6.25 (≈ 6.1 µM) | 6.25 (≈ 6.1 µM)
5 | COC(=O)Oc1cccc2c(=O)n(CCC(=O)Nc3cc(NC(=O)CCn4c(=O)oc5c(OC(=O)OC)cccc5c4=O)cc(C(=O)NC(C(=O)NC4C(=O)N5C4SC(C)(C)C5C(=O)O)c4ccc(O)cc4)c3)c(=O)oc12 (stereo not drawn) | 6.25 (≈ 5.78 µM) | 0.4 (≈ 0.37 µM) | 6.25 (≈ 5.78 µM) | 25 (≈ 23.1 µM) | 6.25 (≈ 5.78 µM) | 6.25 (≈ 5.78 µM) | 50 (≈ 46.2 µM)
6 | COC(=O)Oc1cccc2c(=O)n(-c3cc(C(=O)NC(C(=O)NC4C(=O)N5C4SC(C)(C)C5C(=O)O)c4ccccc4)cc(-n4c(=O)oc5c(OC(=O)OC)cccc5c4=O)c3)c(=O)oc12 (stereo not drawn) | 0.2 (≈ 0.216 µM) | 25 (≈ 27.1 µM) | 6.25 (≈ 6.77 µM) | 0.78 (≈ 0.844 µM) | 25 (≈ 27.1 µM) | 1.56 (≈ 1.69 µM) | 12.5 (≈ 13.5 µM)
7 | COC(=O)Oc1cccc(C(=O)N(C)CCCN(CC(=O)NC(C(=O)NC2C(=O)N3C2SC(C)(C)C3C(=O)O)c2ccccc2)C(=O)c2cccc(OC(=O)OC)c2OC(=O)OC)c1OC(=O)OC (stereo not drawn) | 0.04 (≈ 0.0407 µM) | 5 (≈ 5.09 µM) | 0.005 (≈ 0.00509 µM) | 0.08 (≈ 0.0815 µM) | 0.02 (≈ 0.0204 µM) | 0.31 (≈ 0.316 µM) | 0.02 (≈ 0.0204 µM)
8 | COC(=O)Oc1cc(Cl)c(Cl)c(C(=O)N(C)CCCN(CC(=O)NC(C(=O)NC2C(=O)N3C2SC(C)(C)C3C(=O)O)c2ccccc2)C(=O)c2c(Cl)c(Cl)cc(OC(=O)OC)c2OC(=O)OC)c1OC(=O)OC (stereo not drawn) | 0.05 (≈ 0.0447 µM) | 3.12 (≈ 2.79 µM) | < 0.005 | 0.05 (≈ 0.0447 µM) | 0.02 (≈ 0.0179 µM) | 0.1 (≈ 0.0893 µM) | 0.05 (≈ 0.0447 µM)
9 | C[C@@H](O)[C@H]1C(=O)N2C(C(=O)O)=C(S[C@@H]3CN[C@H](C(=O)N(C)C)C3)[C@H](C)[C@H]12 [MEROPENEM] | 0.2 (≈ 0.522 µM) | 0.1 (≈ 0.261 µM) | 0.04 (≈ 0.104 µM) | > 100 | 0.04 (≈ 0.104 µM) | 0.4 (≈ 1.04 µM) | 0.06 (≈ 0.156 µM)
10 | COC(=O)Oc1cccc(C(=O)N(CCCCn2c(=O)oc3c(OC(=O)OC)cccc3c2=O)CC(=O)NC(C(=O)NC2C(=O)N3C2SC(C)(C)C3C(=O)O)c2ccccc2)c1OC(=O)OC (stereo not drawn) | 0.04 (≈ 0.0421 µM) | 2.5 (≈ 2.63 µM) | < 0.005 | 0.04 (≈ 0.0421 µM) | 0.01 (≈ 0.0105 µM) | 0.156 (≈ 0.164 µM) | < 0.005
11 | CC(=O)Oc1cccc(C(=O)NCCN(CC(=O)NC(C(=O)NC2C(=O)N3C2SC(C)(C)C3C(=O)O)c2ccccc2)C(=O)c2cccc(OC(C)=O)c2OC(C)=O)c1OC(C)=O (stereo not drawn) | 0.4 (≈ 0.449 µM) | 3.12 (≈ 3.51 µM) | 0.1 (≈ 0.112 µM) | 0.78 (≈ 0.877 µM) | 0.78 (≈ 0.877 µM) | 0.78 (≈ 0.877 µM) | 0.78 (≈ 0.877 µM)
12 | CC(=O)Oc1cccc(C(=O)NCCCCN(CC(=O)NC(C(=O)NC2C(=O)N3C2SC(C)(C)C3C(=O)O)c2ccc(O)cc2)C(=O)c2cccc(OC(C)=O)c2OC(C)=O)c1OC(C)=O (stereo not drawn) | 0.01 (≈ 0.0107 µM) | 5 (≈ 5.35 µM) | < 0.005 | 0.005 (≈ 0.00535 µM) | 0.01 (≈ 0.0107 µM) | 0.16 (≈ 0.171 µM) | < 0.005
13 | CC(=O)Oc1cccc(C(=O)NCCCCN(Cc2ccccc2C(=O)NC(C(=O)NC2C(=O)N3C2SC(C)(C)C3C(=O)O)c2ccccc2)C(=O)c2cccc(OC(C)=O)c2OC(C)=O)c1OC(C)=O (stereo not drawn) | 0.1 (≈ 0.101 µM) | 0.78 (≈ 0.785 µM) | < 0.05 | < 0.05 | 0.4 (≈ 0.402 µM) | 0.2 (≈ 0.201 µM) | 0.4 (≈ 0.402 µM)
14 | CC1(C)S[C@@H]2[C@H](NC(=O)[C@H](NC(=O)N3CCNC3=O)c3ccccc3)C(=O)N2[C@H]1C(=O)O [AZLOCILLIN] | 6.25 (≈ 13.5 µM) | 0.4 (≈ 0.867 µM) | 6.25 (≈ 13.5 µM) | 25 (≈ 54.2 µM) | 6.25 (≈ 13.5 µM) | 6.25 (≈ 13.5 µM) | 50 (≈ 108 µM)
15 | CC(=O)Oc1cccc(C(=O)N(C)CCCN(Cc2ccccc2C(=O)NC(C(=O)NC2C(=O)N3C2SC(C)(C)C3C(=O)O)c2ccccc2)C(=O)c2cccc(OC(C)=O)c2OC(C)=O)c1OC(C)=O (stereo not drawn) | 0.04 (≈ 0.0402 µM) | 6.25 (≈ 6.29 µM) | 0.2 (≈ 0.201 µM) | < 0.05 | 1.56 (≈ 1.57 µM) | 0.4 (≈ 0.402 µM) | 0.24 (≈ 0.241 µM)
16 | COC(=O)Oc1cccc2c(=O)n(CCC(=O)Nc3cc(NC(=O)CCn4c(=O)oc5c(OC(=O)OC)cccc5c4=O)cc(C(=O)NC(C(=O)NC4C(=O)N5C4SC(C)(C)C5C(=O)O)c4ccccc4)c3)c(=O)oc12 (stereo not drawn) | 0.05 (≈ 0.0469 µM) | 6.25 (≈ 5.86 µM) | 0.2 (≈ 0.188 µM) | 1.56 (≈ 1.46 µM) | 6.25 (≈ 5.86 µM) | 0.2 (≈ 0.188 µM) | 3.12 (≈ 2.93 µM)
17 | COC(=O)Oc1cccc(C(=O)N(CCCn2c(=O)oc3c(OC(=O)OC)cccc3c2=O)C(C)CCC(=O)NC(C(=O)NC2C(=O)N3C2SC(C)(C)C3C(=O)O)c2ccccc2)c1OC(=O)OC (stereo not drawn) | 0.1 (≈ 0.102 µM) | 1.56 (≈ 1.6 µM) | 0.2 (≈ 0.205 µM) | 0.4 (≈ 0.409 µM) | 1.56 (≈ 1.6 µM) | 3.12 (≈ 3.19 µM) | 0.1 (≈ 0.102 µM)
18 | CC1(C)S[C@@H]2[C@H](NC(=O)[C@H](N)c3ccccc3)C(=O)N2[C@H]1C(=O)O [AMPICILLIN] | > 100 | 0.4 (≈ 1.14 µM) | 6.25 (≈ 17.9 µM) | > 100 | 6.25 (≈ 17.9 µM) | > 100 | 25 (≈ 71.5 µM)
19 | CC(=O)Oc1cccc(C(=O)NCCCCN(CC(=O)NC(C(=O)NC2C(=O)N3C2SC(C)(C)C3C(=O)O)c2ccccc2)C(=O)c2cccc(OC(C)=O)c2OC(C)=O)c1OC(C)=O (stereo not drawn) | < 0.005 | 5 (≈ 5.45 µM) | < 0.005 | 0.005 (≈ 0.00545 µM) | < 0.005 | 0.05 (≈ 0.0545 µM) | < 0.005
20 | CC(=O)Oc1ccc(C(=O)NCCCCN(CC(=O)NC(C(=O)NC2C(=O)N3C2SC(C)(C)C3C(=O)O)c2ccccc2)C(=O)c2ccc(OC(C)=O)c(OC(C)=O)c2)cc1OC(C)=O (stereo not drawn) | 0.2 (≈ 0.218 µM) | 0.78 (≈ 0.85 µM) | 0.4 (≈ 0.436 µM) | 50 (≈ 54.5 µM) | 0.78 (≈ 0.85 µM) | 0.78 (≈ 0.85 µM) | 3.12 (≈ 3.4 µM)
21 | COC(=O)Oc1cc(Br)cc(C(=O)N(C)CCCN(CC(=O)NC(C(=O)NC2C(=O)N3C2SC(C)(C)C3C(=O)O)c2ccccc2)C(=O)c2cc(Br)cc(OC(=O)OC)c2OC(=O)OC)c1OC(=O)OC (stereo not drawn) | < 0.005 | 6.25 (≈ 5.48 µM) | < 0.005 | 0.02 (≈ 0.0175 µM) | < 0.005 | 0.05 (≈ 0.0439 µM) | 0.02 (≈ 0.0175 µM)
22 | CC(=O)Oc1cccc(C(=O)N(C)CCCN(CC(=O)NC(C(=O)NC2C(=O)N3C2SC(C)(C)C3C(=O)O)c2ccccc2)C(=O)c2cccc(OC(C)=O)c2OC(C)=O)c1OC(C)=O (stereo not drawn) | 0.005 (≈ 0.00545 µM) | 3.12 (≈ 3.4 µM) | < 0.005 | 0.02 (≈ 0.0218 µM) | 0.02 (≈ 0.0218 µM) | 0.08 (≈ 0.0872 µM) | 0.05 (≈ 0.0545 µM)
